The values below come from ChEMBL document CHEMBL2331165, “Semisynthesis and myocardial activity of thaliporphine N-homologues” (2013).

Test [1] relates to Heart. Briefly: Myocardial activity in Wistar-Kyoto rat heart assessed as heart rate level at 10 uM relative to untreated control. The format is functional. In outline: (§1)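 Right atria from male Wistar-Kyoto rat hearts in an organ bath of Tyrode's solution gassed with CO2−O2 (1:19) at 36 ± 0.2 °C. Spontaneous beating rate recorded and expressed as % of the pre-treatment control. Means from four to five experiments.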

A short description of test [2]: Myocardial activity in Wistar-Kyoto rat right ventricle exposed to electrical stimulation driven at 2 Hz assessed as muscle contraction at 3 uM relative to untreated control. In kind it is functional, Muscle tissue. In outline: (§2)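 Left atrial and right ventricular strips from male Wistar-Kyoto rats, electrically driven, in Tyrode's solution gassed with CO2−O2 (1:19) at 36 ± 0.2 °C. Optimal preload 0.5−1.0 g for maximal developed tension. Contraction recorded by force displacement transducer and expressed as % of the pre-treatment control. Means from four to five experiments.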

Test [3] in a line: Myocardial activity in Wistar-Kyoto rat right atrium exposed to electrical stimulation driven at 2 Hz assessed as muscle contraction at 30 uM relative to untreated control. The format is functional, Muscle tissue.
A short description of test [4]: Myocardial activity in Wistar-Kyoto rat left atrium exposed to electrical stimulation driven at 2 Hz assessed as muscle contraction at 30 uM relative to untreated control. The format is functional, Muscle tissue. In outline: as §2
Test [5] has as its system Heart. Nature of the test: Myocardial activity in Wistar-Kyoto rat heart assessed as heart rate level at 3 uM relative to untreated control. In kind it is functional. In outline: as §1
The nature of test [6]: Myocardial activity in Wistar-Kyoto rat right ventricle exposed to electrical stimulation driven at 2 Hz assessed as muscle contraction at 30 uM relative to untreated control. The format is functional, Muscle tissue. In outline: as §2
The nature of test [7]: Myocardial activity in Wistar-Kyoto rat right atrium exposed to electrical stimulation driven at 2 Hz assessed as muscle contraction at 3 uM relative to untreated control. In kind it is functional, Muscle tissue.
Test [8] can be described thus: Myocardial activity in Wistar-Kyoto rat right atrium exposed to electrical stimulation driven at 2 Hz assessed as muscle contraction at 10 uM relative to untreated control. In kind it is functional, Muscle tissue.
Test [9] in a line: Myocardial activity in Wistar-Kyoto rat left atrium exposed to electrical stimulation driven at 2 Hz assessed as muscle contraction at 3 uM relative to untreated control. The format is functional, Muscle tissue. In outline: as §2
The subject of test [10] is Heart. Briefly: Myocardial activity in Wistar-Kyoto rat heart assessed as heart rate level at 30 uM relative to untreated control. The format is functional. In outline: as §1
Test [11] in a line: Myocardial activity in Wistar-Kyoto rat right ventricle exposed to electrical stimulation driven at 2 Hz assessed as muscle contraction at 10 uM relative to untreated control. In kind it is functional, Muscle tissue. In outline:
as §2

A short description of test [12]: Myocardial activity in Wistar-Kyoto rat left atrium exposed to electrical stimulation driven at 2 Hz assessed as muscle contraction at 10 uM relative to untreated control. In kind it is functional, Muscle tissue. In outline:
as §2

Test [13] is filed under the species Rattus norvegicus. Nature of the test: Positive inotropic effect in Wistar-Kyoto rat left atrium exposed to electrical stimulation driven at 2 Hz assessed as muscle contraction at 3 to 30 uM in presence of 1 uM prazosin relative to untreated control. The following applies: Cardiac atrium. In kind it is functional, tissue-based.
For test [14], the species on record is Rattus norvegicus. Briefly: Positive inotropic effect in Wistar-Kyoto rat left atrium exposed to electrical stimulation driven at 2 Hz assessed as muscle contraction at 3 to 30 uM in presence of 1 uM verapamil relative to untreated control. The format is functional, tissue-based. The conditions noted are these: Cardiac atrium.
The species named for test [15] is Rattus norvegicus. Nature of the test: Positive inotropic effect in Wistar-Kyoto rat left atrium exposed to electrical stimulation driven at 2 Hz assessed as muscle contraction at 3 to 30 uM in presence of 3 uM atenolol relative to untreated control. The format is functional, tissue-based. The conditions noted are these: Cardiac atrium.

Calls of active or inactive are those of the source. The calls are words filed in the database; no cut-off is given here.

Regarding `COc1cc2c(cc1OC)-c1c(O)c(OC)cc3c1[C@H](C2)NCC3`, the Activity in the test with Heart [1] is 78%; in test [2], 102%; in [3], 117%; in test [4], 89%; in the test with Heart [5], 91%; in [6], 90%. In addition, the Activity was found to be 99% in test [7]; 99% in [8]; 94% in test [9]; 61% in the test with Heart [10]; 96% in test [11]; 93% in test [12].
For the compound `COc1cc2c(cc1OC)-c1c(O)c(OC)cc3c1[C@@H](C2)N(C)CC3`, the Activity in the test on Heart [1] is given as 85%; in [2], 93%; in [3], 129%; in test [4] it was 100%; in the test on Heart [5] it was 92%; in test [6] it was 72%. The Activity in test [7] is given as 106%; in test [8], 121%; in test [9] it was 106%; with Heart [10], 69%; in [11], 80%; in test [12], 103%.
Turning to `COc1cc2c(cc1OC)-c1c(O)c(OC)cc3c1[C@H](C2)N(C)CC3`, the Activity in the test on Heart [1] came out at 86%; in test [2], 125%; in test [3], 180%; in test [4] it was 243%; in the test on Heart [5], 92%; in test [6], 163%. The Activity in test [7] came out at 104%; in [8] it was 140%; in [9] it was 110%; with Heart [10] it was 82%; in test [11] it was 154%; in [12], 180%. For the same compound, the outcome in the test listed under Rattus norvegicus [13], in the test listed under Rattus norvegicus [14] and in the test listed under Rattus norvegicus [15] was Active.
Turning to `CCCN1CCc2cc(OC)c(O)c3c2[C@@H]1Cc1cc(OC)c(OC)cc1-3`, the Activity with Heart [1] was found to be 80%; in test [2], 95%; in test [3] it was 103%; in test [4], 74%; with Heart [5], 91%; in test [6], 75%. Also, the Activity is reported as 103% in [7]; 103% in [8]; 99% in test [9]; 61% with Heart [10]; 85% in [11]; 90% in test [12].
In the case of `COc1cc2c(cc1OC)-c1c(O)c(OC)cc3c1[C@@H](C2)NCC3`, the Activity with Heart [1] is 96%; in test [2] it was 108%; in test [3], 105%; in [4], 105%; with Heart [5] it was 100%; in [6] it was 120%. In addition, the Activity in test [7] amounted to 101%; in test [8] it was 103%; in test [9] it was 103%; in the test with Heart [10], 79%; in [11], 111%; in [12] it was 104%.
With `CCN1CCc2cc(OC)c(O)c3c2[C@@H]1Cc1cc(OC)c(OC)cc1-3`, the Activity was 97% with Heart [1]; 100% in [2]; 162% in [3]; 131% in [4]; 97% in the test on Heart [5]; 111% in [6]. The Activity in [7] is given as 93%; in [8] it was 127%; in test [9], 105%; in the test on Heart [10] it was 84%; in test [11], 108%; in test [12], 122%.
As to `CCCN1CCc2cc(OC)c(O)c3c2[C@H]1Cc1cc(OC)c(OC)cc1-3`, the Activity in the test with Heart [1] is reported as 79%; in [2], 100%; in [3], 141%; in test [4], 99%; with Heart [5], 88%; in test [6], 96%. Moreover, the Activity is 121% in [7]; 131% in test [8]; 101% in test [9]; 68% in the test with Heart [10]; 100% in test [11]; 105% in [12].
